Series [1] concerns HIV-1NL4-3.
Series [2] has as its system HIV-1NL4-3. Nature of the series: microbe, parasite or virus in culture. The following applies: Human immunodeficiency virus 1, MT4, read-out: IC50 against Anti-HIV-1.
Series [3] can be described thus: Cytotoxicity in MT-4 cells. In kind it is cell-based. The note with it: human.
Another series can be described thus: in vitro. The class given is cell-based. The note with it: human.
The subject of series [4] is HBV.
Series [5] deals with HBV. Nature of the series: microbe, parasite or virus in culture. The following applies: Hepatitis B virus, HepG2 2.2.15, 288 h, read-out: IC50 against Anti-HBV.
A further series deals with HBVADV-R^A181T/N236T. Nature of the series: Southern blot assay, Huh-7 cells transfected with ADV-resistant HBV plasmid. The class given is cell-based. The note with it: Hepatitis B virus, Huh-7, read-out: IC50 against HBVADV-R^A181T/N236T. The procedure, abridged:
(§1)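 Huh-7 cells were transfected with the HBV variant-containing plasmid and cultured with a range of test compound concentrations. Core-associated HBV DNA was extracted and detected by Southern blot hybridization. IC50 was calculated from the change in signal density, generally averaged over two experiments. The fold change was taken relative to the IC50 against wild-type HBV plasmid.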

The subject of series [6] is HBVETV-R^L180M/S202G/M204V. Nature of the series: Southern blot assay, Huh-7 cells transfected with ETV-resistant HBV plasmid. In kind it is cell-based. The following applies: Hepatitis B virus, Huh-7, read-out: IC50 against HBVETV-R^L180M/S202G/M204V. The procedure, abridged:
as §1

Another series deals with HBV^WT. The following applies: read-out: IC50 against HBV^WT; Southern blotting assay; cited from earlier work.

Where two headings read alike, the source gives them in different places.

One may read the CC50 as the concentration that lowers cell viability or growth by half. Take `Nc1nc(=O)n([C@@H]2CS[C@H](CO)O2)cc1F` [FTC, emtricitabine]: the “S.I. with Anti-HIV-1 (CC50/IC50)” value in the series on HIV-1NL4-3 [1] is above 430. The IC50 was 0.23 ± 0.1 µM with HIV-1NL4-3 [2] and 0.02 ± 0.01 µM in the series on HBV [5]. Besides, the CC50 (in [3]; in “in vitro”) was above 100 µM each time. In addition, in the series with HBV [4], the “S.I. with Anti-HBV (CC50/IC50)” value is reported as > 5,000.

As to `CC(C)(C)C(=O)OCOP(=O)(COCCn1cnc2c(N)ncnc21)OCOC(=O)C(C)(C)C` [ADV, adefovir dipivoxil], the IC50 with HBVADV-R^A181T/N236T is 39.5 ± 13.3 µM; in [6], 36.4 ± 23.5 µM; with HBV^WT, 7.7 µM; with HBV [5], 0.2 ± 0.08 µM. For the same compound, in the series on HIV-1NL4-3 [1] (MT-4 cells), the “S.I. with Anti-HIV-1 (CC50/IC50)” value is reported as 21. Further, the CC50 in series [3] was 5.1 ± 1 µM; in “in vitro”, above 100 µM. The “S.I. with Anti-HBV (CC50/IC50)” value in the series with HBV [4] (HepG2 2.2.15 cells) is on record as above 500.

Values taken from PMC4589464 (Hepatology (Baltimore, Md.), 2015).
